Source: ChEMBL document CHEMBL3352312, “Synthesis of linear and cyclic guazatine derivatives endowed with antibacterial activity” (Bioorg Med Chem Lett, 2014)

Tested on: Streptococcus pyogenes
Assay: Antibacterial activity against Streptococcus pyogenes ATCC 12344 after 16 to 18 hrs by microbroth dilution method
Type: functional
Method in brief: (§1)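 Broth microdilution in Mueller–Hinton broth following CLSI recommendations. Strains came from ATCC or CCUG collections or the authors' clinical isolates. Compounds were dissolved in DMSO as a 100 mg/ml stock and then diluted in culture medium. Inoculum was 5 × 10⁴ CFU/well. MIC was read after 16–18 h incubation at 35–37 °C.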

Structure (SMILES)	MIC
N=C(N)NCCCCCCNCCCCCCNC(=N)NCC1CC1.O=C(O)C(F)(F)F.O=C(O)C(F)(F)F.O=C(O)C(F)(F)F	32 µg/mL
N=C(NCCCCCCCCNCCCCCCCCNC(=N)NCC1CC1)NCC1CC1.O=C(O)C(F)(F)F.O=C(O)C(F)(F)F.O=C(O)C(F)(F)F	> 256 µg/mL
CN(CCCCCCCCNCCCCCCCCNC(=N)N)C(=N)NCC1CC1.O=C(O)C(F)(F)F.O=C(O)C(F)(F)F.O=C(O)C(F)(F)F	8 µg/mL
C#CCNC(=N)NCCCCCCN1CCCCCCCCNC(=N)NC1=O.O=C(O)C(F)(F)F.O=C(O)C(F)(F)F	16 µg/mL
CCNC(=N)NCCCCCCN1CCCCCCCCNC(=N)NC1=O.O=C(O)C(F)(F)F.O=C(O)C(F)(F)F	16 µg/mL
C=C(C)CNC(=N)NCCCCCCN1CCCCCCCCNC(=N)NC1=O.O=C(O)C(F)(F)F.O=C(O)C(F)(F)F	8 µg/mL
C=CCNC(=N)NCCCCCCCCN1CCCCCCCCNC(=N)NC1=O.O=C(O)C(F)(F)F.O=C(O)C(F)(F)F	4 µg/mL

Tested on: Elizabethkingia meningoseptica
Assay: Antibacterial activity against Elizabethkingia meningoseptica CCUG 4310 after 16 to 18 hrs by microbroth dilution method
Type: functional
Method in brief: as §1

Structure (SMILES)	MIC
N=C(N)NCCCCCCNCCCCCCNC(=N)NCC1CC1.O=C(O)C(F)(F)F.O=C(O)C(F)(F)F.O=C(O)C(F)(F)F	> 256 µg/mL
N=C(NCCCCCCCCNCCCCCCCCNC(=N)NCC1CC1)NCC1CC1.O=C(O)C(F)(F)F.O=C(O)C(F)(F)F.O=C(O)C(F)(F)F	> 256 µg/mL
CN(CCCCCCCCNCCCCCCCCNC(=N)N)C(=N)NCC1CC1.O=C(O)C(F)(F)F.O=C(O)C(F)(F)F.O=C(O)C(F)(F)F	32 µg/mL
C#CCNC(=N)NCCCCCCN1CCCCCCCCNC(=N)NC1=O.O=C(O)C(F)(F)F.O=C(O)C(F)(F)F	> 256 µg/mL
CCNC(=N)NCCCCCCN1CCCCCCCCNC(=N)NC1=O.O=C(O)C(F)(F)F.O=C(O)C(F)(F)F	> 256 µg/mL
C=C(C)CNC(=N)NCCCCCCN1CCCCCCCCNC(=N)NC1=O.O=C(O)C(F)(F)F.O=C(O)C(F)(F)F	> 256 µg/mL

Tested on: Acinetobacter baumannii
Assay: Antibacterial activity against Acinetobacter baumannii ATCC 17978 after 16 to 18 hrs by microbroth dilution method
Type: functional
Method in brief: as §1

Structure (SMILES)	MIC
N=C(N)NCCCCCCNCCCCCCNC(=N)NCC1CC1.O=C(O)C(F)(F)F.O=C(O)C(F)(F)F.O=C(O)C(F)(F)F	> 256 µg/mL
N=C(NCCCCCCCCNCCCCCCCCNC(=N)NCC1CC1)NCC1CC1.O=C(O)C(F)(F)F.O=C(O)C(F)(F)F.O=C(O)C(F)(F)F	> 256 µg/mL
CN(CCCCCCCCNCCCCCCCCNC(=N)N)C(=N)NCC1CC1.O=C(O)C(F)(F)F.O=C(O)C(F)(F)F.O=C(O)C(F)(F)F	256 µg/mL
C#CCNC(=N)NCCCCCCN1CCCCCCCCNC(=N)NC1=O.O=C(O)C(F)(F)F.O=C(O)C(F)(F)F	> 256 µg/mL
CCNC(=N)NCCCCCCN1CCCCCCCCNC(=N)NC1=O.O=C(O)C(F)(F)F.O=C(O)C(F)(F)F	> 256 µg/mL
C=C(C)CNC(=N)NCCCCCCN1CCCCCCCCNC(=N)NC1=O.O=C(O)C(F)(F)F.O=C(O)C(F)(F)F	256 µg/mL
C=CCNC(=N)NCCCCCCCCN1CCCCCCCCNC(=N)NC1=O.O=C(O)C(F)(F)F.O=C(O)C(F)(F)F	64 µg/mL

Tested on: Aeromonas hydrophila
Assay: Antibacterial activity against Aeromonas hydrophila ATCC 7966 after 16 to 18 hrs by microbroth dilution method
Type: functional
Method in brief: as §1

Structure (SMILES)	MIC
N=C(N)NCCCCCCNCCCCCCNC(=N)NCC1CC1.O=C(O)C(F)(F)F.O=C(O)C(F)(F)F.O=C(O)C(F)(F)F	> 256 µg/mL
N=C(NCCCCCCCCNCCCCCCCCNC(=N)NCC1CC1)NCC1CC1.O=C(O)C(F)(F)F.O=C(O)C(F)(F)F.O=C(O)C(F)(F)F	> 256 µg/mL
CN(CCCCCCCCNCCCCCCCCNC(=N)N)C(=N)NCC1CC1.O=C(O)C(F)(F)F.O=C(O)C(F)(F)F.O=C(O)C(F)(F)F	> 256 µg/mL
C#CCNC(=N)NCCCCCCN1CCCCCCCCNC(=N)NC1=O.O=C(O)C(F)(F)F.O=C(O)C(F)(F)F	> 256 µg/mL
CCNC(=N)NCCCCCCN1CCCCCCCCNC(=N)NC1=O.O=C(O)C(F)(F)F.O=C(O)C(F)(F)F	> 256 µg/mL
C=C(C)CNC(=N)NCCCCCCN1CCCCCCCCNC(=N)NC1=O.O=C(O)C(F)(F)F.O=C(O)C(F)(F)F	> 256 µg/mL

Tested on: Enterococcus faecalis
Assay: Antibacterial activity against Enterococcus faecalis ATCC 19433 after 16 to 18 hrs by microbroth dilution method
Type: functional
Method in brief: as §1

Structure (SMILES)	MIC
N=C(N)NCCCCCCNCCCCCCNC(=N)NCC1CC1.O=C(O)C(F)(F)F.O=C(O)C(F)(F)F.O=C(O)C(F)(F)F	16 µg/mL
N=C(NCCCCCCCCNCCCCCCCCNC(=N)NCC1CC1)NCC1CC1.O=C(O)C(F)(F)F.O=C(O)C(F)(F)F.O=C(O)C(F)(F)F	> 256 µg/mL
CN(CCCCCCCCNCCCCCCCCNC(=N)N)C(=N)NCC1CC1.O=C(O)C(F)(F)F.O=C(O)C(F)(F)F.O=C(O)C(F)(F)F	4 µg/mL
C#CCNC(=N)NCCCCCCN1CCCCCCCCNC(=N)NC1=O.O=C(O)C(F)(F)F.O=C(O)C(F)(F)F	128 µg/mL
CCNC(=N)NCCCCCCN1CCCCCCCCNC(=N)NC1=O.O=C(O)C(F)(F)F.O=C(O)C(F)(F)F	128 µg/mL
C=C(C)CNC(=N)NCCCCCCN1CCCCCCCCNC(=N)NC1=O.O=C(O)C(F)(F)F.O=C(O)C(F)(F)F	64 µg/mL
C=CCNC(=N)NCCCCCCCCN1CCCCCCCCNC(=N)NC1=O.O=C(O)C(F)(F)F.O=C(O)C(F)(F)F	128 µg/mL

Tested on: Bacillus subtilis
Assay: Antibacterial activity against Bacillus subtilis ATCC 6633 after 16 to 18 hrs by microbroth dilution method
Type: functional
Method in brief: as §1

Structure (SMILES)	MIC
N=C(N)NCCCCCCNCCCCCCNC(=N)NCC1CC1.O=C(O)C(F)(F)F.O=C(O)C(F)(F)F.O=C(O)C(F)(F)F	> 256 µg/mL
N=C(NCCCCCCCCNCCCCCCCCNC(=N)NCC1CC1)NCC1CC1.O=C(O)C(F)(F)F.O=C(O)C(F)(F)F.O=C(O)C(F)(F)F	> 256 µg/mL
CN(CCCCCCCCNCCCCCCCCNC(=N)N)C(=N)NCC1CC1.O=C(O)C(F)(F)F.O=C(O)C(F)(F)F.O=C(O)C(F)(F)F	256 µg/mL
C#CCNC(=N)NCCCCCCN1CCCCCCCCNC(=N)NC1=O.O=C(O)C(F)(F)F.O=C(O)C(F)(F)F	64 µg/mL
CCNC(=N)NCCCCCCN1CCCCCCCCNC(=N)NC1=O.O=C(O)C(F)(F)F.O=C(O)C(F)(F)F	64 µg/mL
C=C(C)CNC(=N)NCCCCCCN1CCCCCCCCNC(=N)NC1=O.O=C(O)C(F)(F)F.O=C(O)C(F)(F)F	16 µg/mL
C=CCNC(=N)NCCCCCCCCN1CCCCCCCCNC(=N)NC1=O.O=C(O)C(F)(F)F.O=C(O)C(F)(F)F	1 µg/mL

Tested on: Pseudomonas aeruginosa
Assay: Antibacterial activity against Pseudomonas aeruginosa ATCC 27853 after 16 to 18 hrs by microbroth dilution method
Type: functional
Method in brief: as §1

Structure (SMILES)	MIC
N=C(N)NCCCCCCNCCCCCCNC(=N)NCC1CC1.O=C(O)C(F)(F)F.O=C(O)C(F)(F)F.O=C(O)C(F)(F)F	> 256 µg/mL
N=C(NCCCCCCCCNCCCCCCCCNC(=N)NCC1CC1)NCC1CC1.O=C(O)C(F)(F)F.O=C(O)C(F)(F)F.O=C(O)C(F)(F)F	> 256 µg/mL
CN(CCCCCCCCNCCCCCCCCNC(=N)N)C(=N)NCC1CC1.O=C(O)C(F)(F)F.O=C(O)C(F)(F)F.O=C(O)C(F)(F)F	8 µg/mL
C#CCNC(=N)NCCCCCCN1CCCCCCCCNC(=N)NC1=O.O=C(O)C(F)(F)F.O=C(O)C(F)(F)F	> 256 µg/mL
CCNC(=N)NCCCCCCN1CCCCCCCCNC(=N)NC1=O.O=C(O)C(F)(F)F.O=C(O)C(F)(F)F	> 256 µg/mL
C=C(C)CNC(=N)NCCCCCCN1CCCCCCCCNC(=N)NC1=O.O=C(O)C(F)(F)F.O=C(O)C(F)(F)F	> 256 µg/mL
C=CCNC(=N)NCCCCCCCCN1CCCCCCCCNC(=N)NC1=O.O=C(O)C(F)(F)F.O=C(O)C(F)(F)F	> 256 µg/mL

Tested on: Escherichia coli
Assay: Antibacterial activity against Escherichia coli CCUGT after 16 to 18 hrs by microbroth dilution method
Type: functional
Method in brief: as §1

Structure (SMILES)	MIC
N=C(N)NCCCCCCNCCCCCCNC(=N)NCC1CC1.O=C(O)C(F)(F)F.O=C(O)C(F)(F)F.O=C(O)C(F)(F)F	> 256 µg/mL
N=C(NCCCCCCCCNCCCCCCCCNC(=N)NCC1CC1)NCC1CC1.O=C(O)C(F)(F)F.O=C(O)C(F)(F)F.O=C(O)C(F)(F)F	> 256 µg/mL
CN(CCCCCCCCNCCCCCCCCNC(=N)N)C(=N)NCC1CC1.O=C(O)C(F)(F)F.O=C(O)C(F)(F)F.O=C(O)C(F)(F)F	> 256 µg/mL
C#CCNC(=N)NCCCCCCN1CCCCCCCCNC(=N)NC1=O.O=C(O)C(F)(F)F.O=C(O)C(F)(F)F	> 256 µg/mL
CCNC(=N)NCCCCCCN1CCCCCCCCNC(=N)NC1=O.O=C(O)C(F)(F)F.O=C(O)C(F)(F)F	> 256 µg/mL
C=C(C)CNC(=N)NCCCCCCN1CCCCCCCCNC(=N)NC1=O.O=C(O)C(F)(F)F.O=C(O)C(F)(F)F	256 µg/mL

Tested on: Staphylococcus epidermidis
Assay: Antibacterial activity against Staphylococcus epidermidis ATCC 14990 after 16 to 18 hrs by microbroth dilution method
Type: functional
Method in brief: as §1

Structure (SMILES)	MIC
N=C(N)NCCCCCCNCCCCCCNC(=N)NCC1CC1.O=C(O)C(F)(F)F.O=C(O)C(F)(F)F.O=C(O)C(F)(F)F	256 µg/mL
N=C(NCCCCCCCCNCCCCCCCCNC(=N)NCC1CC1)NCC1CC1.O=C(O)C(F)(F)F.O=C(O)C(F)(F)F.O=C(O)C(F)(F)F	> 256 µg/mL
CN(CCCCCCCCNCCCCCCCCNC(=N)N)C(=N)NCC1CC1.O=C(O)C(F)(F)F.O=C(O)C(F)(F)F.O=C(O)C(F)(F)F	8 µg/mL
C#CCNC(=N)NCCCCCCN1CCCCCCCCNC(=N)NC1=O.O=C(O)C(F)(F)F.O=C(O)C(F)(F)F	32 µg/mL
CCNC(=N)NCCCCCCN1CCCCCCCCNC(=N)NC1=O.O=C(O)C(F)(F)F.O=C(O)C(F)(F)F	32 µg/mL
C=C(C)CNC(=N)NCCCCCCN1CCCCCCCCNC(=N)NC1=O.O=C(O)C(F)(F)F.O=C(O)C(F)(F)F	16 µg/mL
C=CCNC(=N)NCCCCCCCCN1CCCCCCCCNC(=N)NC1=O.O=C(O)C(F)(F)F.O=C(O)C(F)(F)F	16 µg/mL

Tested on: Klebsiella pneumoniae
Assay: Antibacterial activity against Klebsiella pneumoniae ATCC 13833 after 16 to 18 hrs by microbroth dilution method
Type: functional
Method in brief: as §1

Structure (SMILES)	MIC
N=C(N)NCCCCCCNCCCCCCNC(=N)NCC1CC1.O=C(O)C(F)(F)F.O=C(O)C(F)(F)F.O=C(O)C(F)(F)F	256 µg/mL
N=C(NCCCCCCCCNCCCCCCCCNC(=N)NCC1CC1)NCC1CC1.O=C(O)C(F)(F)F.O=C(O)C(F)(F)F.O=C(O)C(F)(F)F	> 256 µg/mL
CN(CCCCCCCCNCCCCCCCCNC(=N)N)C(=N)NCC1CC1.O=C(O)C(F)(F)F.O=C(O)C(F)(F)F.O=C(O)C(F)(F)F	8 µg/mL
C#CCNC(=N)NCCCCCCN1CCCCCCCCNC(=N)NC1=O.O=C(O)C(F)(F)F.O=C(O)C(F)(F)F	> 256 µg/mL
CCNC(=N)NCCCCCCN1CCCCCCCCNC(=N)NC1=O.O=C(O)C(F)(F)F.O=C(O)C(F)(F)F	> 256 µg/mL
C=C(C)CNC(=N)NCCCCCCN1CCCCCCCCNC(=N)NC1=O.O=C(O)C(F)(F)F.O=C(O)C(F)(F)F	> 256 µg/mL
C=CCNC(=N)NCCCCCCCCN1CCCCCCCCNC(=N)NC1=O.O=C(O)C(F)(F)F.O=C(O)C(F)(F)F	128 µg/mL
